Experimental data reported in ChEMBL document CHEMBL4602720, “Degradation versus Inhibition: Development of Proteolysis-Targeting Chimeras for Overcoming Statin-Induced Compensatory Upregulation of 3-Hydroxy-3-methylglutaryl Coenzyme A Reductase” (J Med Chem, 2020).
Calls of active or inactive are those of the source. The calls are words filed in the database; no cut-off is given here.

Tests used:
[1] = molecular target: T1, Protein cereblon/3-hydroxy-3-methylglutaryl-coenzyme A reductase (Cricetulus griseus) (UniProt P00347+G3H338); experiment: Protac activity at CRBN/HMGCR in Insig-1/Insig-2 deficient Chinese hamster SRD15 cells assessed as induction of HMGCR degradation at 1 uM after 16 hrs by immunoblotting analysis relative to control
In short: (§1)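 Dose-response in SRD15 cells in Medium A with 5% FBS, 16 h treatment, DMSO final 0.1% or lower. RIPA lysates immunoblotted for HMGCR. HMGCR densitometry normalized to actin, with the DMSO group set to 1. Three repeats. DC50 is taken from a dose-response fit of the semi-quantitative blots, mean of 3 independent experiments.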

[2] = molecular target: T2, Protein cereblon/3-hydroxy-3-methylglutaryl-coenzyme A reductase (Homo sapiens) (UniProt P04035+Q96SW2); experiment: Protac activity at human Flag-tagged CRBN/Myc-tagged HMGCR expressed in HEK293T cells assessed as induction of HMGCR immunoprecipitation 1 uM preincubated for 16 hrs followed by atorvastatin addition addition and measured after 5 hrs in presence of MG132 by Western blot analysis; format: cell-based; conditions: HEK-293T
T2 sequence (P04035 whole entry, looked up): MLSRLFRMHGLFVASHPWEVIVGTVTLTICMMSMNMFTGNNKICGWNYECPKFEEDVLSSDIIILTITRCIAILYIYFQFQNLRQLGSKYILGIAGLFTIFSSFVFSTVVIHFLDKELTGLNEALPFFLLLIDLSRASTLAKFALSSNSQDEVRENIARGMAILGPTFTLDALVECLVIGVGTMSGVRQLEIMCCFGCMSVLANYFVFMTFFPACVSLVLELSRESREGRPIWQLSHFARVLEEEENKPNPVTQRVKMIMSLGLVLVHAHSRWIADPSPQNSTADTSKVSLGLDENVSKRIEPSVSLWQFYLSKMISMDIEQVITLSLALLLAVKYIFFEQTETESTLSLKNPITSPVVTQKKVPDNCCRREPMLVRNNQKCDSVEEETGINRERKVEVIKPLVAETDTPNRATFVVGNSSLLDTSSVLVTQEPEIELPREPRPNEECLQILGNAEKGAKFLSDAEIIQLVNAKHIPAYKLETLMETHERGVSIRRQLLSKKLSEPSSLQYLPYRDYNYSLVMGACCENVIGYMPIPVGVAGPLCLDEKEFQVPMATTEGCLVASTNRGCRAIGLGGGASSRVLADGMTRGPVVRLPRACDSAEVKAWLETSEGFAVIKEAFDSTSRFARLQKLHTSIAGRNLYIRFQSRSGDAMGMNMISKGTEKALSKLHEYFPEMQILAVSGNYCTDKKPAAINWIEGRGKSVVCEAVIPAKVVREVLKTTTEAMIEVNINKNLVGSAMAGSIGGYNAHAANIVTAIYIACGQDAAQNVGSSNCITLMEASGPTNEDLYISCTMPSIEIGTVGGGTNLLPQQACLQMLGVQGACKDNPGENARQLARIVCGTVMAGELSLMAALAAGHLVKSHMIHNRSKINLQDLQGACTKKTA
T2 sequence (Q96SW2 whole entry, looked up): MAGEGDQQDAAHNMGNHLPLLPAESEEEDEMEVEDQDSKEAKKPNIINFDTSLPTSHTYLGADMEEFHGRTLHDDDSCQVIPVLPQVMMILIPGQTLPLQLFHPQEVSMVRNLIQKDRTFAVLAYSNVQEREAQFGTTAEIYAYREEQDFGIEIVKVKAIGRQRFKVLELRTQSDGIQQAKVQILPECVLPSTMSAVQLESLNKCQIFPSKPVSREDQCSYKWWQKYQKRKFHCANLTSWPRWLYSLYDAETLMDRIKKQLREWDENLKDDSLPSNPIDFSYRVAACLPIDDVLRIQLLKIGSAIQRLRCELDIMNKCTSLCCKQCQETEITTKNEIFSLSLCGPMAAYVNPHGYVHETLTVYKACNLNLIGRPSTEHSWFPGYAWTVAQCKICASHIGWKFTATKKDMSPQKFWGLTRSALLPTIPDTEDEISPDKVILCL

[3] = molecular target: T1, Protein cereblon/3-hydroxy-3-methylglutaryl-coenzyme A reductase (Cricetulus griseus); experiment: Protac activity at CRBN/HMGCR in Insig-1/Insig-2 deficient Chinese hamster SRD15 cells assessed as HMGCR level at 0.3 uM after 16 hrs by immunoblotting analysis (reference value: 1); in short: as §1
Target sequence in this assay (G3H338 1-445 partner): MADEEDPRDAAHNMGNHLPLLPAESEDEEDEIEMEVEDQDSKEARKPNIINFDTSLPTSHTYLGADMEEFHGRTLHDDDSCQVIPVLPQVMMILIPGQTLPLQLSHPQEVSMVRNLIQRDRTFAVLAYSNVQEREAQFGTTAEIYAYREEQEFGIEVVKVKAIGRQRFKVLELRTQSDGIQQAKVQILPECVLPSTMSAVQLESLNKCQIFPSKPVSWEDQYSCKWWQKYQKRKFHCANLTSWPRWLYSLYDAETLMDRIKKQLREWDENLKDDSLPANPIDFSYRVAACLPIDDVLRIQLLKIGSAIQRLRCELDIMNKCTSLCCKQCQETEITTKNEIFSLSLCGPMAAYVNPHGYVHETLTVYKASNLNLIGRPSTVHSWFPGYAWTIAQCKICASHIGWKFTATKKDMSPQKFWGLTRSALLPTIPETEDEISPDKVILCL
Target sequence in this assay (P00347 whole entry): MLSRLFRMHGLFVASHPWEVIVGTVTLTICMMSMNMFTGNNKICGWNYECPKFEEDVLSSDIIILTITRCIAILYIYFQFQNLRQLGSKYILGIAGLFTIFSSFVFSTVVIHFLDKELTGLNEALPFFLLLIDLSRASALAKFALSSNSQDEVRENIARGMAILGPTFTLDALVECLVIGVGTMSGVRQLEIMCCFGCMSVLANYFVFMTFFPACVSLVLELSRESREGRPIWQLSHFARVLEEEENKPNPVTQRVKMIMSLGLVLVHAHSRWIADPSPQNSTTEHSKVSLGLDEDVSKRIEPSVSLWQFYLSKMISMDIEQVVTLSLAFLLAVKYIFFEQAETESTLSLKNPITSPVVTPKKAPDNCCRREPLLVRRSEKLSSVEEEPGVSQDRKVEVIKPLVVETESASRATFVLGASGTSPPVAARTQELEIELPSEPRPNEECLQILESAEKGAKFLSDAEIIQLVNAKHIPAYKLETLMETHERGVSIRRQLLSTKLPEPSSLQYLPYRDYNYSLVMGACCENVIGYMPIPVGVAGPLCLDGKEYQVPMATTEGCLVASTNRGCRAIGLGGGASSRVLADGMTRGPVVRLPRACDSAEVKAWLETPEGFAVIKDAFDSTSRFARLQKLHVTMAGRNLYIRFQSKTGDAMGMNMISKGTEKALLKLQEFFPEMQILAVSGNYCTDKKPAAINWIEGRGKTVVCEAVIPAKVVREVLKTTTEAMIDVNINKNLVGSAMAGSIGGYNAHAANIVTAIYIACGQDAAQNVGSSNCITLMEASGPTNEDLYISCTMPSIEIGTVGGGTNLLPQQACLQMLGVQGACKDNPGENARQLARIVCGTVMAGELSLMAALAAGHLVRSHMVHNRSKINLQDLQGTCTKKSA

[4] = molecular target: T2, Protein cereblon/3-hydroxy-3-methylglutaryl-coenzyme A reductase (Homo sapiens); experiment: (§2) Protac activity at human Flag-tagged CRBN/T7-tagged HMGCR expressed in Chinese hamster SRD15 cells transfected with HA-tagged ubiquitin assessed as increase in HMGCR immunoprecipitation 1 uM incubated for 16 hrs followed by pomalidomide addition addition and measured after 5 hrs in presence of MG132 by Western blot analysis; format: cell-based
[5] = molecular target: T2, Protein cereblon/3-hydroxy-3-methylglutaryl-coenzyme A reductase (Homo sapiens); experiment: as §2, with “atorvastatin” for “pomalidomide”; format: cell-based
[6] = molecular target: T1, Protein cereblon/3-hydroxy-3-methylglutaryl-coenzyme A reductase (Cricetulus griseus); experiment: Protac activity at CRBN/HMGCR in 5'-CCAGAAACUGAAGAUGAAA-3' siRNA transfected in Insig-1/Insig-2 deficient Chinese hamster SRD15 cells assessed as induction of HMGCR degradation at 1 uM after 16 hrs by immunoblotting analysis
In short: (§3)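 SRD15 cells (Insig-1/Insig-2-deficient CHO-7) in Medium A with 5% FBS at 37 °C, 5% CO2; transfected with negative-control or Crbn-targeting siRNA duplexes for 48 h, then given 1 μM degrader for 16 h. HMGCR by SDS-PAGE immunoblot of RIPA lysates. Knockdown efficiency checked by qRT-PCR against hamster GAPDH, comparative CT method. n = 3 independent experiments.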

[7] = molecular target: T1, Protein cereblon/3-hydroxy-3-methylglutaryl-coenzyme A reductase (Cricetulus griseus); experiment: Protac activity at CRBN/HMGCR in Insig-1/Insig-2 deficient Chinese hamster SRD15 cells assessed as HMGCR level at 1 uM after 16 hrs by immunoblotting analysis relative to control; in short: as §1
Target sequence in this assay (G3H338 1-445 partner): as the sequence (G3H338 1-445 partner) above
Target sequence in this assay (P00347 whole entry): as the sequence (P00347 whole entry) above

[8] = molecular target: T1, Protein cereblon/3-hydroxy-3-methylglutaryl-coenzyme A reductase (Cricetulus griseus); experiment: Protac activity at CRBN/HMGCR in Insig-1/Insig-2 deficient Chinese hamster SRD15 cells assessed as HMGCR level at 1 uM after 16 hrs in presence of 1 uM P22A-Et by immunoblotting analysis (reference value: 1)
[9] = molecular target: T1, Protein cereblon/3-hydroxy-3-methylglutaryl-coenzyme A reductase (Cricetulus griseus); experiment: Protac activity at CRBN/HMGCR in Insig-1/Insig-2 deficient Chinese hamster SRD15 cells assessed as HMGCR level at 1 uM after 16 hrs in presence of 1 uM pomalidomide by immunoblotting analysis (reference value: 1)
[10] = molecular target: T1, Protein cereblon/3-hydroxy-3-methylglutaryl-coenzyme A reductase (Cricetulus griseus); experiment: Protac activity at CRBN/HMGCR in Insig-1/Insig-2 deficient Chinese hamster SRD15 cells assessed as HMGCR level at 1 uM after 16 hrs by immunoblotting analysis (reference value: 1); in short: as §1
Target sequence in this assay (G3H338 1-445 partner): as the sequence (G3H338 1-445 partner) above
Target sequence in this assay (P00347 whole entry): as the sequence (P00347 whole entry) above

[11] = molecular target: T3, Sterol regulatory element-binding protein 2 (Mus musculus) (UniProt Q3U1N2); experiment: Activation of SREBP2 pathway in mouse primary hepatocytes assessed as increase in LDLR mRNA expression at 0.3 to 1 uM afer 16 hrs by quantitative real-time PCR analysis; format: cell-based
T3 sequence (whole entry): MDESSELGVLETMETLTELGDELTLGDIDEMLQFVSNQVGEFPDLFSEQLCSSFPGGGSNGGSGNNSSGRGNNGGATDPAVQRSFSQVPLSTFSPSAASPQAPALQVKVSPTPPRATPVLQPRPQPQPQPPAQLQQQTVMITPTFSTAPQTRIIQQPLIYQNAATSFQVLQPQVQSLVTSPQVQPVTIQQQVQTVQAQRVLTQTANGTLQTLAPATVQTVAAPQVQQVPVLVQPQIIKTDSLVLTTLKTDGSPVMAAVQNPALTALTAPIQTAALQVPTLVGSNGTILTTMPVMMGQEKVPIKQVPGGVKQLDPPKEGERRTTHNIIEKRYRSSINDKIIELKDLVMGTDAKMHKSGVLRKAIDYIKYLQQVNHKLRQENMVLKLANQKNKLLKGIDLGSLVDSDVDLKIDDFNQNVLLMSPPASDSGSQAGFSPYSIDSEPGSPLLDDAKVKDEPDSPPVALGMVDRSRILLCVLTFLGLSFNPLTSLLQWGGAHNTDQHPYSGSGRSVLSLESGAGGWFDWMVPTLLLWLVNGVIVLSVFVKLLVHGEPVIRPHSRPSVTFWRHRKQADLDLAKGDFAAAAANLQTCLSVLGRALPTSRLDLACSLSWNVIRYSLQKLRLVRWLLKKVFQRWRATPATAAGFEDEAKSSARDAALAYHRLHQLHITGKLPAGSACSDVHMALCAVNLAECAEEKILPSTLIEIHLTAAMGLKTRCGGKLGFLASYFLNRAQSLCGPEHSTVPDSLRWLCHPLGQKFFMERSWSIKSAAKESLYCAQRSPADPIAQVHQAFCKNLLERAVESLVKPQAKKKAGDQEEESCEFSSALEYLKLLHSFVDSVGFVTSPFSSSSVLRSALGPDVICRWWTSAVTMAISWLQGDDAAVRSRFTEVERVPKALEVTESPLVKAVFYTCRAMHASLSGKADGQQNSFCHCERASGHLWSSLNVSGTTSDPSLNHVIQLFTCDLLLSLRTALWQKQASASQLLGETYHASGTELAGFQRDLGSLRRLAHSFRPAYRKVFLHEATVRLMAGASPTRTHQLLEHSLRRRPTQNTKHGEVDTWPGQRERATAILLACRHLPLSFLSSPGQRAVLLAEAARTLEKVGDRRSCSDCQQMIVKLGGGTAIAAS

[12] = molecular target: T2, Protein cereblon/3-hydroxy-3-methylglutaryl-coenzyme A reductase (Homo sapiens); experiment: Protac activity at CRBN/HMGCR in human Huh7 cells assessed as induction of HMGCR degradation at 0.01 to 1 uM after 16 hrs by Western blot analysis; format: cell-based; conditions: Huh-7
[13] = molecular target: T1, Protein cereblon/3-hydroxy-3-methylglutaryl-coenzyme A reductase (Cricetulus griseus); experiment: Protac activity at CRBN/HMGCR in Insig-1/Insig-2 deficient Chinese hamster SRD15 cells assessed as HMGCR level at 0.03 uM after 16 hrs by immunoblotting analysis (reference value: 1); in short: as §1
[14] = molecular target: T1, Protein cereblon/3-hydroxy-3-methylglutaryl-coenzyme A reductase (Cricetulus griseus); experiment: Protac activity at CRBN/HMGCR in 5'-GCAAGGCAGUGUAUAUUAU-3' siRNA transfected in Insig-1/Insig-2 deficient Chinese hamster SRD15 cells assessed as induction of HMGCR degradation at 1 uM after 16 hrs by immunoblotting analysis; in short: as §3

## CC(C)c1c(C(=O)Nc2ccccc2)c(-c2cccc(OCCCc3cn(CCOCCOCCOCCOCCNc4cccc5c4C(=O)N(C4CCC(=O)NC4=O)C5=O)nn3)c2)c(-c2ccc(F)cc2)n1CC[C@@H](O)C[C@@H](O)CC(=O)O (some centres undefined)
[1]
  Activity: 70%
[2]
  Activity: inactive
[3]
  fold change (FC): 0.4
[4]
  Activity: inactive
[5]
  Activity: inactive
[6]
  Activity: inactive
[7]
  Activity: 50%
[8]
  fold change (FC): 1.1
[9]
  fold change (FC): 1
[10]
  fold change (FC): 0.3 to 0.6
[11]
  Activity: Active
[12]
  Activity: Active
[13]
  fold change (FC): 0.6
[14]
  Activity: inactive
